Most compounds without a hit are left out; they make up all but 2.3% or so of the library.
Insulin prom up = MIN6 insulin promoter up-regulation; AID 1625; 190,000 compounds, 0.3% hits; MIN6 insulin promoter-GFP reporter, high-content imaging; active compounds read high; z-score at 5 µM;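 active = z-score above 3 at 5 µM with at least 500 cells counted in the well; inconclusive = wells under 500 cells, flagged as cytotoxic or low count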
ABCG2 block = inhibitors of human ABCG2 transporter, ABCB1 counter-screen. 190,000 compounds, 0.1% hits. inhibition, % at 6.6 µM. IgMXP3 cells, JC-1 efflux, flow cytometry;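 active = inhibition above 80%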
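Incubation: cells with compound and JC-1, 10 min at 25 °C, rotating, no wash / Test system: IgMXP3 (ABCG2) plus far-red-tagged CCRF-Adr (ABCB1) cells / Compound dosing: one concentration, 6.6 µM final / Also added: JC-1 fluorescent substrate / Evaluation: efflux inhibition in percent versus controls / Detection: flow cytometry, 530 nm JC-1 signal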
SDO1 yeast rescue = compounds rescuing growth of sdo1-depleted yeast, bone marrow failure model. S. cerevisiae sdo1-depleted JHY4D growth rescue, OD600 30 h; active compounds read high; pdr5 snq2 efflux-pump mutant strain. z-score at 10 µM. 140,000 compounds, 0.21% hits. AID 817;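 active = z-score above 3 at both the 24 hr and the 30 hr optical density reads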
ABCB1 inh = inhibitors of human ABCB1 transporter, ABCG2 counter-screen. 190,000 compounds, 0.067% hits. AID 1326. CCRF-Adr cells, JC-1 efflux, flow cytometry. inhibition, % at 6.6 µM; in the data active = inhibition above about 40%;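 note: higher value means more JC-1 retained so stronger ABCB1 efflux block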
ROMK primary = modulates human ROMK potassium channel activity; P48048; Tet-inducible ROMK, thallium flux fluorescence; actives lie on both sides; B-score at 10 µM; 130,000 compounds, 2% hits; AID 1918;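 active = signal ratio slope over the read window, or its plate-corrected B-score, at least 3 SD from the plate mean, either direction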;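 note: B-score of the F/F0 ratio slope over 7 to 12 s after thallium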
Target sequence (P48048 whole entry, looked up): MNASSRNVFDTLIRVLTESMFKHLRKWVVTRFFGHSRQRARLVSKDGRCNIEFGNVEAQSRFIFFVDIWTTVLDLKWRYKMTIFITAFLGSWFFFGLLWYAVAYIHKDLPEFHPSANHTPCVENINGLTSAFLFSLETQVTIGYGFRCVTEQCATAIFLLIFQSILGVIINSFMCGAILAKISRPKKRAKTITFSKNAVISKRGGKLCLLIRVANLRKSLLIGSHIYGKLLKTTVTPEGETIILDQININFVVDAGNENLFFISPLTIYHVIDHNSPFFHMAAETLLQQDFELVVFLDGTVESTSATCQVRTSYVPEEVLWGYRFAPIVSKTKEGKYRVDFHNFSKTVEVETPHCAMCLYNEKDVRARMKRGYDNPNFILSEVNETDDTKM
Autophagy HCS = modulators of autophagy. 190,000 compounds, 0.98% hits. MEF GFP-LC3 puncta imaging; test concentration mostly 10 µM. calls only at 10 µM (by protocol);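 active = percentage of spot-positive cells more than 3 SD above its plate mean, without a fluorescence outlier flag or 80% toxicity; inconclusive = no clear call, values can overlap the other calls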
ROMK retest = human ROMK channel modulation, retest confirmation; ROMK thallium flux, fluorescence ratio; active compounds read low; AID 1917; shares compounds with ROMK primary; 3,000 compounds, 54% hits; normalized thallium flux (F/F0 slope) at 10 µM;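 active = Flux at 10 µM at least 3 SD below or above vehicle control mean in one or both replicates; inconclusive = no clear call, values can overlap the other calls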
Hits are given with their value; 0 = inactive; ? = inconclusive; - = no result given; + = active, no number.

SMILES	Insulin prom up	ABCG2 block	SDO1 yeast rescue	ABCB1 inh	ROMK primary	Autophagy HCS	ROMK retest
C1CCN(c2nc(N3CCCCC3)nc(N3CCNCC3)n2)CC1	0	0	0	0	-3	0	0.067
Cc1ccc(NC(=O)CCN2CCN(C/C=C/c3ccccc3)CC2)cc1C	0	0	0	0	-3.11	0	0.0477
CCCNC(=S)NC1CC2CCC(C1)N2Cc1ccccc1 (stereo not drawn)	-	0	0	0	-	0	-
NS(=O)(=O)c1ccc(NC(=S)Nc2ccn(Cc3cccc4ccccc34)n2)cc1	-	0	-	0	0	0	-
CC(C)CNC(=O)c1cccc(NC(=O)COc2cccc([N+](=O)[O-])c2)c1	0	0	-	0	0	0	-
CCc1ccc(N/C(N)=N/c2nc(CSc3ccccn3)cc(=O)[nH]2)cc1	0	0	-	0	0	0	-
O=C1/C(=C/c2ccncc2)SC(=S)N1Cc1ccccc1	0	-	-	-	-	-	-
O=C(NCCCO)C(=O)NCc1ccccn1	0	0	-	0	0	0	-
O=C(Nc1nc2n(n1)C(c1ccccc1)C=C(c1ccccc1)N2)c1ccco1 (stereo not drawn)	0	0	0	0	-	0	0.0655
N#Cc1nc(N2CCCC2)nc(N2CCCC2)n1	-	0	0	0	-3.4	0	0.063
CCCCN(CCCC)CC(O)COc1ccccc1Br (stereo not drawn)	0	0	0	0	-	0	-
Cc1nn(C(C)C(=O)NCc2ccco2)c(C)c1[N+](=O)[O-] (stereo not drawn)	0	0	-	0	-	0	0
Cc1cc(C)c(Cn2ncn(-c3ccc(Br)cc3)c2=O)c(C)c1	0	0	-	0	0	0	-
CCn1c(=O)[nH]c2cc(C(=O)Nc3cc(C)cc(C)c3)ccc2c1=O	0	0	-	0	0	0	-
COC(=O)N/N=C/c1cc(C)n(-c2ccc(F)cc2)c1C	0	0	-	0	-	0	-
CC(Oc1ccc(Cl)cc1Cl)c1ccn[nH]1 (stereo not drawn)	0	0	-	0	0	0	-
CC1=NOC(=O)/C1=C/c1ccc(O)cc1	-	0	-	0	-3.7	0	0.048
COc1ccc2sc(/C=C/c3ccccc3O)[n+](C)c2c1	0	0	-	0	-	0	-
Cc1cc(NC(=O)CCC(=O)N(CC(=O)NC2CCCC2)c2ccccc2)no1	-	0	0	0	0	0	-
CO[C@H]1C[C@@H]2CC[C@@H](C)[C@@](O)(O2)C(=O)C(=O)N2CCCC[C@H]2C(=O)O[C@H]([C@H](C)C[C@@H]2CC[C@@H](O)[C@H](OC)C2)CC(=O)[C@H](C)C=C(C)[C@@H](O)[C@@H](OC)C(=O)[C@H](C)C[C@H](C)C=CC=CC=C1C	0	-	-	-	-	-	-
CCN(CC)S(=O)(=O)c1ccc(N2CCOCC2)c(NC(=O)C23CC4CC(CC(Cl)(C4)C2)C3)c1	0	0	0	0	-3.5	0	0.061
Cc1cc(=O)oc2c(C(=O)/C=C\c3cccs3)c(O)ccc12	0	0	0	0	-5.71	0	0.05
CCCNC(=S)NCc1ccc(Cl)cc1	-	0	0	0	0	0	-
O=C(Cc1ccccc1)NCc1ccc(-n2cccc2)cc1	0	0	-	0	2.51	0	0
CCCNc1nc(Cl)nc(NCc2cccnc2)n1	0	-	-	-	0	-	-
SMILES	Insulin prom up	ABCG2 block	SDO1 yeast rescue	ABCB1 inh	ROMK primary	Autophagy HCS	ROMK retest
Cc1ccccc1C=Nc1ccccc1C(N)=O	0	0	0	0	2.77	?	0
c1cc2c(cn1)cnc1cscc12	0	0	0	0	2.6	0	0
CCOc1cc(-c2cc(-c3ccc(N)cc3)nc(N)c2C#N)ccc1O	0	0	0	0	5	0	0
CCc1ccc(NC(=O)CC2C(=O)N(c3cccc(C)c3)C(=O)N2C2CC2)cc1 (stereo not drawn)	0	0	-	0	0	0	-
O=S1(=O)CCC(NC(=S)SCCOc2ccccc2)C1 (stereo not drawn)	0	0	-	0	-4.99	0	0.068
O=C1CC(N2CCN(Cc3ccc4c(c3)OCO4)CC2)C(=O)N1c1cccc2ccccc12 (stereo not drawn)	-	0	-	0	-3.09	0	0.0553
Cc1ccc(NC(=O)CN(C)S(=O)(=O)c2cccc3cccnc23)cc1	0	0	0	0	-	0	-
S=C(CN1CCCC1=S)NCCc1ccccc1	0	-	-	-	-	-	0
Cc1cc(C(=O)COC(=O)c2ccc(Br)o2)c(C)n1C	0	0	-	0	0	0	-
CN(C)c1ccc2c3c(ccc(N(C)C)c13)C(=O)OC2	0	-	-	-	-	-	0
Cn1c(=O)c2[nH]c(-c3ccccc3Cl)c(O)c2n(C)c1=O	0	0	0	0	-3.91	0	0.0629
Cc1ccc2cc3c(N)c(C(=O)N4CC(=O)Nc5ccccc54)sc3nc2c1	-	0	0	0	-	+	0.0465
CCOC(=O)C1=C(C)NC(C)=C(C(=O)OC)C1c1cccc([N+](=O)[O-])c1 (stereo not drawn)	0	0	0	0	-	0	-
CC1(CC(=O)N/N=C/c2cc([N+](=O)[O-])c(O)cc2O)OCCO1	0	0	-	0	0	0	0
NC1=NC(=O)C2(COC(c3cccnc3)OC2)S1 (stereo not drawn)	0	0	-	0	0	0	-
CCCCCc1ccc(-c2ccc(=O)[nH]n2)cc1	0	0	0	0	0	0	0
CCOC(=O)c1c(C)n(C)c2ccc(OCC(O)CN(CC)CC)cc12 (stereo not drawn)	0	0	0	0	-	0	-
COc1cccc(/C=C2\SC(=S)N(N3C(=O)CCCC3=O)C2=O)c1	0	0	-	0	-2.7	0	0.049
O=C1C2=C(C(c3ccccc3)=NCCN2)C(c2cccc([N+](=O)[O-])c2)N1c1ccccc1 (stereo not drawn)	0	0	-	0	-	0	-
CC1CN(C2=Nc3cccc4cccc2c34)CC(C)O1 (stereo not drawn)	0	0	-	0	-1.85	0	0.0628
CC(=O)c1c(C)[nH]c(C(=O)OCc2ccccc2F)c1C	0	0	-	0	0	0	-
COc1ccc(/C=N/NC(=O)c2cc(C34CC5CC(CC(C5)C3)C4)[nH]n2)cc1OC	0	0	0	0	-	0	-
CCSc1nc2ccccc2c(=O)n1CCc1ccc(OC)c(OC)c1	0	-	-	-	-	-	0
CCN(CC(=O)Nc1cc(OC)ccc1OC)Cc1nc2ccccc2c(=O)[nH]1	0	0	-	0	2.77	0	0
CC(OC(=O)c1ccncc1)C(=O)Nc1cc(S(=O)(=O)N2CCCCC2)ccc1Cl (stereo not drawn)	0	0	0	0	-4.76	0	0.0682
COc1ccc(C(CNC(=O)c2cc3ccccc3cc2OC)N2CCCC2)cc1 (stereo not drawn)	0	0	0	0	-3.1	0	0.0619
S=C(Nc1ccc(Oc2ccccc2)cc1)N1CCN(c2ccccn2)CC1	0	0	-	0	2.65	0	0

Compound activity (PubChem BioAssay)
